Test results published in ChEMBL document CHEMBL3621107, “Ring fusion strategy for synthesis and lead optimization of sulfur-substituted anthra[1,2-c][1,2,5]thiadiazole-6,11-dione derivatives as promising scaffold of antitumor agents” (Eur J Med Chem, 2015).

Assays:
PC-3 = experiment: Cytotoxicity against human PC3 cells assessed as cell growth at 10 uM after 48 hrs by SRB assay relative to control; format: functional; conditions: PC-3, 48 h, read-out: Activity
Procedure, shortened: (§1)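 First-stage NCI DTP one-dose screen against the 60 human tumour cell line panel. Compounds were tested at a single 10 μM level, and results are given as growth percentage.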

SK-MEL-5 = experiment: Cytotoxicity against human SK-MEL-5 cells assessed as cell growth at 10 uM after 48 hrs by SRB assay relative to control; format: functional; conditions: SK-MEL-5, 48 h, read-out: Activity; procedure, shortened: as §1
HOP-92 = experiment: Cytotoxicity against human HOP92 cells assessed as cell growth at 10 uM after 48 hrs by SRB assay relative to control; format: functional; conditions: HOP-92, 48 h, read-out: Activity
Procedure, shortened: (§2)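 First-stage NCI-60 screen by the NCI Developmental Therapeutics Program. Each compound was tested once at a single concentration of 10 μM against the 60-cell-line panel. Growth percentage was reported for each cell line.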

NCI-H322M = experiment: Cytotoxicity against human NCI-H322M cells assessed as cell growth at 10 uM after 48 hrs by SRB assay relative to control; format: functional; conditions: read-out: Activity; procedure, shortened: as §1
DU-145 [1] = experiment: Cytotoxicity against human DU145 cells assessed as cell growth at 10 uM after 48 hrs by SRB assay relative to control; format: functional; conditions: DU-145, 48 h, read-out: Activity; procedure, shortened: as §2
MDA-MB-468 = experiment: Cytotoxicity against human MDA-MB-468 cells assessed as cell growth at 10 uM after 48 hrs by SRB assay relative to control; format: functional; conditions: MDA-MB-468, 48 h, read-out: Activity; procedure, shortened: as §1
LOX IMVI = experiment: Cytotoxicity against human LOXIMVI cells assessed as cell growth at 10 uM after 48 hrs by SRB assay relative to control; format: functional; conditions: read-out: Activity; procedure, shortened: as §2
[2] = Cytotoxicity against human EKVX cells assessed as cell growth at 10 uM after 48 hrs by SRB assay relative to control; format: functional; conditions: read-out: Activity; procedure, shortened: as §2
U-251 = experiment: Cytotoxicity against human U251 cells assessed as cell growth at 10 uM after 48 hrs by SRB assay relative to control; format: functional; conditions: U-251, 48 h, read-out: Activity
Procedure, shortened: (§3)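 NCI-60 one-dose screen run by NCI DTP: each cell line exposed to a single 10 µM dose, and percentage growth recorded against untreated growth.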

OVCAR-4 = experiment: Cytotoxicity against human OVCAR4 cells assessed as cell growth at 10 uM after 48 hrs by SRB assay relative to control; format: functional; conditions: OVCAR-4, 48 h, read-out: Activity; procedure, shortened: as §1
K562 = experiment: Cytotoxicity against human K562 cells assessed as cell growth at 10 uM after 48 hrs by SRB assay relative to control; format: functional; conditions: K562, 48 h, read-out: Activity; procedure, shortened: as §2
M14 = experiment: Cytotoxicity against human M14 cells assessed as cell growth at 10 uM after 48 hrs by SRB assay relative to control; format: functional; conditions: M14, 48 h, read-out: Activity; procedure, shortened: as §2
SF-268 = experiment: Cytotoxicity against human SF268 cells assessed as cell growth at 10 uM after 48 hrs by SRB assay relative to control; format: functional; conditions: SF-268, 48 h, read-out: Activity; procedure, shortened: as §1
IGROV-1 = experiment: Cytotoxicity against human IGROV1 cells assessed as cell growth at 10 uM after 48 hrs by SRB assay relative to control; format: functional; conditions: IGROV-1, 48 h, read-out: Activity; procedure, shortened: as §2
OVCAR-3 = experiment: Cytotoxicity against human OVCAR3 cells assessed as cell growth at 10 uM after 48 hrs by SRB assay relative to control; format: functional; conditions: OVCAR-3, 48 h, read-out: Activity; procedure, shortened: as §1
[3] = Cytotoxicity against human Hs578T cells assessed as cell growth at 10 uM after 48 hrs by SRB assay relative to control; format: functional; conditions: Hs-578T, read-out: Activity; procedure, shortened: as §2
T47D = experiment: Cytotoxicity against human T47D cells assessed as cell growth at 10 uM after 48 hrs by SRB assay relative to control; format: functional; conditions: read-out: Activity; procedure, shortened: as §3
CCRF-CEM = experiment: Cytotoxicity against human CCRF-CEM cells assessed as cell growth at 10 uM after 48 hrs by SRB assay relative to control; format: functional; conditions: read-out: Activity; procedure, shortened: as §2
DU-145 [4] = experiment: Cytotoxicity against human DU145 cells after 72 hrs by MTT assay; format: functional, cell-based; conditions: for IC50: DU-145, 72 h
Procedure, shortened: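 DU-145 cells grown in RPMI-1640 with 5% heat-inactivated fetal calf serum at 37 °C, 5% CO2. About 2×10^3 cells per well were seeded and incubated for 24 h. Compounds were dissolved in DMSO freshly and diluted into medium (vehicle 0.1% DMSO), then cells were exposed for 72 h. MTT was added for 3 h at 37 °C and absorbance read at 570 nm.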

MOLT-4 = experiment: Cytotoxicity against human MOLT4 cells assessed as cell growth at 10 uM after 48 hrs by SRB assay relative to control; format: functional; conditions: MOLT-4, 48 h, read-out: Activity; procedure, shortened: as §1
SNB-75 = experiment: Cytotoxicity against human SNB75 cells assessed as cell growth at 10 uM after 48 hrs by SRB assay relative to control; format: functional; conditions: SNB-75, 48 h, read-out: Activity; procedure, shortened: as §3
HCC 2998 = experiment: Cytotoxicity against human HCC2998 cells assessed as cell growth at 10 uM after 48 hrs by SRB assay relative to control; format: functional; conditions: HCC 2998, 48 h, read-out: Activity; procedure, shortened: as §2
NCI-H522 = experiment: Cytotoxicity against human NCI-H522 cells assessed as cell growth at 10 uM after 48 hrs by SRB assay relative to control; format: functional; conditions: NCI-H522, 48 h, read-out: Activity; procedure, shortened: as §1
RXF 393 = experiment: Cytotoxicity against human RXF393 cells assessed as cell growth at 10 uM after 48 hrs by SRB assay relative to control; format: functional; conditions: RXF 393, 48 h, read-out: Activity; procedure, shortened: as §1
CAKI-1 = experiment: Cytotoxicity against human Caki1 cells assessed as cell growth at 10 uM after 48 hrs by SRB assay relative to control; format: functional; conditions: CAKI-1, 48 h, read-out: Activity; procedure, shortened: as §2
A498 = experiment: Cytotoxicity against human A498 cells assessed as cell growth at 10 uM after 48 hrs by SRB assay relative to control; format: functional; conditions: A498, 48 h, read-out: Activity; procedure, shortened: as §2
BT-549 = experiment: Cytotoxicity against human BT549 cells assessed as cell growth at 10 uM after 48 hrs by SRB assay relative to control; format: functional; conditions: BT-549, 48 h, read-out: Activity; procedure, shortened: as §2
RPMI-8226 = experiment: Cytotoxicity against human RPMI8226 cells assessed as cell growth at 10 uM after 48 hrs by SRB assay relative to control; format: functional; conditions: RPMI-8226, 48 h, read-out: Activity; procedure, shortened: as §1
MDA-MB-435 = experiment: Cytotoxicity against human MDA-MB-435 cells assessed as cell growth at 10 uM after 48 hrs by SRB assay relative to control; format: functional; conditions: MDA-MB-435, 48 h, read-out: Activity; procedure, shortened: as §1
ACHN = experiment: Cytotoxicity against human ACHN cells assessed as cell growth at 10 uM after 48 hrs by SRB assay relative to control; format: functional; conditions: read-out: Activity; procedure, shortened: as §2
HT-29 = experiment: Cytotoxicity against human HT-29 cells assessed as cell growth at 10 uM after 48 hrs by SRB assay relative to control; format: functional; conditions: HT-29, 48 h, read-out: Activity; procedure, shortened: as §2

SMILES	growth at 10 µM (SK-MEL-5) [%]	growth at 10 µM (NCI-H322M) [%]	growth at 10 µM (DU-145 [1]) [%]	growth at 10 µM (MDA-MB-468) [%]	growth at 10 µM (LOX IMVI) [%]	growth at 10 µM (U-251) [%]	growth at 10 µM (OVCAR-4) [%]	growth at 10 µM (K562) [%]	growth at 10 µM (M14) [%]	growth at 10 µM (SF-268) [%]	growth at 10 µM (IGROV-1) [%]	growth at 10 µM (OVCAR-3) [%]	growth at 10 µM [3] [%]	growth at 10 µM (T47D) [%]	IC50 (DU-145 [4]) [µM]	growth at 10 µM (MOLT-4) [%]	growth at 10 µM (SNB-75) [%]	growth at 10 µM (HCC 2998) [%]	growth at 10 µM (RXF 393) [%]	growth at 10 µM (RPMI-8226) [%]	further results
O=C1c2ccccc2C(=O)c2c1cc(Cl)c1nsnc21	72.5	108	97	-88.3	10.2	29.2	-75	2.44	103	37	52.5	49.9	72.5	-54.6	6.68	-34.1	85.2	106	71.9	27.8	growth at 10 µM (PC-3): 23.5%; growth at 10 µM (HOP-92): -52.2%; growth at 10 µM [2]: 82.2%; growth at 10 µM (CCRF-CEM): -41.8%; growth at 10 µM (NCI-H522): 89.5%; growth at 10 µM (CAKI-1): 96.5%; growth at 10 µM (A498): 93.8%; growth at 10 µM (BT-549): 102%
CC(C)Sc1cc2c(c3nsnc13)C(=O)c1ccccc1C2=O	-99.2	-0.8	6.66	-78.8	-21.6	-23.1	-100	-26.2	-31.5	7.06	-32.9	-60.3	-9.16	-24.4	4.53	-54.6	9.12	21	13.6	-38	growth at 10 µM (PC-3): -13.4%; growth at 10 µM [2]: -6.58%; growth at 10 µM (MDA-MB-435): -79.3%; growth at 10 µM (ACHN): 0.8%; growth at 10 µM (CCRF-CEM): -45%; Activity (DU-145 [4]): Dose-dependent effect; growth at 10 µM (NCI-H522): -59.5%; growth at 10 µM (CAKI-1): -5.68%; growth at 10 µM (HT-29): 48.1%; growth at 10 µM (BT-549): 10.8%
O=C1c2ccccc2C(=O)c2c1cc(SCc1ccc(Cl)cc1)c1nsnc21	89.6	94.1	115	83.4	86.7	94.4	84.2	67.5	126	107	84.2	113	88.6	83.8	7.51	22.7	63.4	103	105	86.8	growth at 10 µM (PC-3): 82.9%; growth at 10 µM (ACHN): 94.3%; growth at 10 µM (NCI-H522): 82.6%; growth at 10 µM (HT-29): 96.4%; growth at 10 µM (BT-549): 115%
Cc1cccc(C)c1Sc1cc2c(c3nsnc13)C(=O)c1ccccc1C2=O	70.2	83.8	106	45.9	44.6	53.9	4	43.1	122	79.5	66.4	1	82.4	66.8	7.88	32.6	69.4	101	76.2	55.6	growth at 10 µM (PC-3): 59.9%; growth at 10 µM [2]: 82.4%; growth at 10 µM (MDA-MB-435): 96.8%; growth at 10 µM (ACHN): 83.2%; growth at 10 µM (CCRF-CEM): 34.8%; growth at 10 µM (NCI-H522): 61.4%; growth at 10 µM (CAKI-1): 61%; growth at 10 µM (HT-29): 97.7%; growth at 10 µM (BT-549): 105%
O=C1c2ccccc2C(=O)c2c1ccc1nsnc21	8.52	126	40.8	-73.2	-50.6	-89.3	-94.4	49.6	74.5	16.3	-88.3	-15.5	7.4	-45.5	7.41	-40.1	79	-0.74	20.1	-28	growth at 10 µM [2]: 103%; growth at 10 µM (MDA-MB-435): -87.9%; growth at 10 µM (ACHN): -94.3%; growth at 10 µM (CCRF-CEM): -30.8%; growth at 10 µM (CAKI-1): 1.97%; growth at 10 µM (A498): 130%; growth at 10 µM (HT-29): 117%
